Laboratory results published in ChEMBL document CHEMBL4819017 (Eur J Med Chem, 2021).

Experiments:
[1] = biological target: PI3-kinase p110-alpha/p85-alpha (Homo sapiens, UniProt P42336); test: Inhibition of human p110alpha/p85alpha using PIP2 as substrate in presence of ATP measured by HTRF assay; assay type: protein-complex assay
[2] = Metabolic stability in mouse liver microsomes assessed as parent compound remaining in presence of NADPH regenerating system at 0.5 uM measured after 15 mins by LC-MS/MS analysis; assay type: ADME, Microsome; settings: read-out: Stabilty
Procedure, shortened: (§1)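 Human, mouse or rat liver microsomes at 0.5 mg/ml protein with compound at 0.5 µM and NADPH-regenerating system, 37 °C with shaking. Control wells contain 0.1 M potassium phosphate instead of the regenerating system. Reaction stopped with acetonitrile/0.1% formic acid, centrifuged, supernatant analyzed by LC-MS/MS. Result is percent parent compound remaining.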

MCF7 = test: Growth inhibition of human MCF7 cells harboring mutated p110alpha measured after 72 hrs by Cell titre Glo-luminiscence cell viability assay; assay type: functional
Procedure, shortened: (§2)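 Cells harvested just before confluency and seeded at 4,000 cells/well, then left 24 h before dosing. Serial dilutions from 10 mM DMSO stocks, final DMSO ≤0.5%, each concentration in duplicate.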

HCT-116 = test: Growth inhibition of human HCT-116 cells harboring mutated p110alpha measured after 72 hrs by Cell titre Glo-luminiscence cell viability assay; assay type: functional; procedure, shortened: as §2
[3] = biological target: PI3-kinase p110-delta/p85-alpha (Homo sapiens, UniProt O00329); test: Inhibition of human p110delta/p85alpha using PIP2 as substrate in presence of ATP measured by HTRF assay; assay type: protein-complex assay
[4] = biological target: Serine/threonine-protein kinase mTOR (Homo sapiens, UniProt P42345); test: Inhibition of recombinant human GST tagged mTOR (1360 to 2549 residues) expressed in baculovirus expression system measured by LanthaScreen assay
Procedure, shortened: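 mTOR inhibition measured by LanthaScreen assay; IC50 values average two independent experiments.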

[5] = Clearance in BALB/c mouse at 5 mg/kg, iv measured for 8 hrs; assay type: ADME, organism-based; settings: in vivo
Procedure, shortened: (§3)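 BALB/c mice dosed I.V. or P.O. at the stated dose; plasma levels followed for 8 h. Parameters from noncompartmental analysis: AUC (h.ng/ml), T1/2 (h), Cl (L/h/Kg), Vd (L/Kg), Cmax (ng/ml), Tmax (h).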

SK-OV-3 = test: Growth inhibition of human SK-OV-3 cells harboring mutated p110alpha measured after 72 hrs by Cell titre Glo-luminiscence cell viability assay; assay type: functional; procedure, shortened: as §2
Homo sapiens [6] = species: Homo sapiens; test: Selectivity ratio of Ki for human p110gamma to Ki for human p110alpha/p85alpha using PIP2 as substrate in presence of ATP
Procedure, shortened: (§4)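 Ki from a PI3-kinase HTRF assay run per manufacturer. Enzyme levels: p110α/p85α and p110δ/p85α 100 pM, p110β/p85α 500 pM, p110γ 4 nM. ATP at 50× KM: 200 μM (α, δ), 250 μM (β), 100 μM (γ). PIP2 10 μM. Activity normalized to no-compound control. Ratio is the isoform Ki over the α Ki.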

[7] = Inhibition of PI3K/mTOR in human MCF7 cells assessed as reduction of S6 phosphorylation at Ser235/236 residue measured after 3 hrs by western blot assay; assay type: cell-based; settings: MCF7, 3 h
Procedure, shortened: (§5)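 MCF7 cells treated for 3 h across a dose range, washed and lysed with phosphatase and protease inhibitors. Lysates run on 10% SDS-PAGE and blotted, antibodies incubated overnight at 4 °C.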

Homo sapiens [8] = species: Homo sapiens; test: Selectivity ratio of Ki for human p110beta/p85alpha to Ki for human p110alpha/p85alpha using PIP2 as substrate in presence of ATP; procedure, shortened: as §4
[9] = biological target: Phosphatidylinositol 4,5-bisphosphate 3-kinase catalytic subunit gamma isoform (Homo sapiens, UniProt P48736); test: Inhibition of human p110gamma using PIP2 as substrate in presence of ATP measured by HTRF assay
Procedure, shortened: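 HTRF PI3-kinase assay with PIP2 at 10 µM. Enzyme and ATP levels (ATP at 50× KM): p110α/p85α 100 pM with 200 µM ATP; p110δ/p85α 100 pM with 200 µM ATP; p110β/p85α 500 pM with 250 µM ATP; p110γ 4 nM with 100 µM ATP. Activity normalized to no-compound control, variable-slope sigmoidal fit. Two independent experiments in duplicate.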

[10] = Inhibition of PI3K/mTOR in human MCF7 cells assessed as reduction of P70S6K phosphorylation at Thr389 residue measured after 3 hrs by western blot assay; assay type: cell-based; settings: MCF7, 3 h; procedure, shortened: as §5
[11] = Metabolic stability in human liver microsomes assessed as parent compound remaining in presence of NADPH regenerating system at 0.5 uM measured after 15 mins by LC-MS/MS analysis; assay type: ADME, Microsome; settings: read-out: Stabilty; procedure, shortened: as §1
[12] = Half life in BALB/c mouse at 10 mg/kg, po measured for 8 hrs; assay type: ADME, organism-based; settings: in vivo; procedure, shortened: as §3
Homo sapiens [13] = species: Homo sapiens; test: Selectivity ratio of Ki for human p110delta/p85alpha to Ki for human p110alpha/p85alpha using PIP2 as substrate in presence of ATP; procedure, shortened: as §4
[14] = AUC (infinity) in BALB/c mouse at 5 mg/kg, iv measured for 8 hrs; assay type: ADME, organism-based; set-up: route intravenous, dose 5 mg/kg, time 8 hrs; settings: in vivo; procedure, shortened: as §3
HT-29 = test: Growth inhibition of human HT-29 cells harboring mutated p110alpha measured after 72 hrs by Cell titre Glo-luminiscence cell viability assay; assay type: functional; procedure, shortened: as §2
[15] = biological target: PI3-kinase p110-alpha/p85-alpha (Homo sapiens, UniProt P42336, H1047R); test: Inhibition of p110alpha H1047R mutant/p85alpha (unknown origin) using PIP2:3PS lipid kinase as substrate in presence of ATP measured by ADP-Glo lipid kinase assay; assay type: protein-complex assay
Procedure, shortened: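 Lipid kinase assay with PIP2:3PS substrate held at 3.25 µM. Activity normalized to no-compound control for each enzyme and fitted to a variable-slope sigmoidal dose-response curve.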

Cytochrome P450 2C19 = Cytochrome P450 2C19 (Homo sapiens, UniProt P33261); test: Inhibition of CYP2C19 (unknown origin) using LuciferinH-EG as substrate at 10 uM preincubated with enzyme and substrate for 5 mins followed by addition of NADPH regeneration system and measured after 60 mins by luminescence method; assay type: ADME
Procedure, shortened: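 P450-Glo luminescence assays with these substrates: Luciferin-ME (CYP1A2), Luciferin-PPXE (CYP3A4), Luciferin-H (CYP2C9), LuciferinH-EG (CYP2C19), Luciferin-ME-EG (CYP2D6). Compounds run in 1/3 serial dilutions from 10 µM in 0.5% DMSO with enzyme and substrate. After 5 min preincubation, NADPH regeneration reagent added; 60 min at 37 °C, then detection reagent for 30 min. Background subtracted.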

[16] = Metabolic stability in rat liver microsomes assessed as parent compound remaining in presence of NADPH regenerating system at 0.5 uM measured after 15 mins by LC-MS/MS analysis; assay type: ADME, Microsome; settings: read-out: Stabilty; procedure, shortened: as §1
[17] = biological target: Phosphatidylinositol 4,5-bisphosphate 3-kinase catalytic subunit alpha isoform (Homo sapiens, UniProt P42336); test: Inhibition of human full length p110alpha (1 to 1068 residues) expressed in baculovirus-infected Sf21 cells by ADP-Hunter Plus assay
Chain of Phosphatidylinositol 4,5-bisphosphate 3-kinase catalytic subunit alpha isoform (P42336 whole entry, the tested form may be a part, canonical isoform): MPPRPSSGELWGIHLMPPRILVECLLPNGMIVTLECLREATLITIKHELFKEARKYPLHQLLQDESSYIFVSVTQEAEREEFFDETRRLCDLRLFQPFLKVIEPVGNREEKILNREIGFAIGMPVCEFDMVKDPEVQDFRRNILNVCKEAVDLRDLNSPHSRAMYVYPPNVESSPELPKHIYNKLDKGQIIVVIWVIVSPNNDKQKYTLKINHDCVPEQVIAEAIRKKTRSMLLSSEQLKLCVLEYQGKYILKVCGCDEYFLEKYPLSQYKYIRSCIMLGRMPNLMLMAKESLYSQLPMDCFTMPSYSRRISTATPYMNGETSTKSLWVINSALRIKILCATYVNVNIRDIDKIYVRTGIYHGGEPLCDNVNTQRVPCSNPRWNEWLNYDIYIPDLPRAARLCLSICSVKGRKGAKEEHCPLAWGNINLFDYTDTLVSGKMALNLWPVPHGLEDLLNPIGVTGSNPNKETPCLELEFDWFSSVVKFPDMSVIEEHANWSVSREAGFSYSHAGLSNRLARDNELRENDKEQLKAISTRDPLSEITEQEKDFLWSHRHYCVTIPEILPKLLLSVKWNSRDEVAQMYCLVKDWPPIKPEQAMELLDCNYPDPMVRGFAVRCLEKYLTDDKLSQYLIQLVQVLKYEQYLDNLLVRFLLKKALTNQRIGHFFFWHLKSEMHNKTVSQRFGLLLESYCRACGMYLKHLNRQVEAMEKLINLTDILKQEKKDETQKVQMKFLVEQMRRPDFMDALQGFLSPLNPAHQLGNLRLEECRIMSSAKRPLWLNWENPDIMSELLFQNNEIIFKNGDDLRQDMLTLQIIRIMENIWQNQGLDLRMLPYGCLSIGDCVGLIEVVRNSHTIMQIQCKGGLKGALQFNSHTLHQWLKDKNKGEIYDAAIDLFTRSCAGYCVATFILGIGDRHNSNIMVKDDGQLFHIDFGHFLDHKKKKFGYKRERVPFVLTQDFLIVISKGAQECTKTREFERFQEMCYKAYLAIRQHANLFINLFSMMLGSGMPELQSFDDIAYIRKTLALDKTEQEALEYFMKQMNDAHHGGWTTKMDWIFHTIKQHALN

Chain of PI3-kinase p110-delta/p85-alpha (P27986 whole entry, the tested form may be a part): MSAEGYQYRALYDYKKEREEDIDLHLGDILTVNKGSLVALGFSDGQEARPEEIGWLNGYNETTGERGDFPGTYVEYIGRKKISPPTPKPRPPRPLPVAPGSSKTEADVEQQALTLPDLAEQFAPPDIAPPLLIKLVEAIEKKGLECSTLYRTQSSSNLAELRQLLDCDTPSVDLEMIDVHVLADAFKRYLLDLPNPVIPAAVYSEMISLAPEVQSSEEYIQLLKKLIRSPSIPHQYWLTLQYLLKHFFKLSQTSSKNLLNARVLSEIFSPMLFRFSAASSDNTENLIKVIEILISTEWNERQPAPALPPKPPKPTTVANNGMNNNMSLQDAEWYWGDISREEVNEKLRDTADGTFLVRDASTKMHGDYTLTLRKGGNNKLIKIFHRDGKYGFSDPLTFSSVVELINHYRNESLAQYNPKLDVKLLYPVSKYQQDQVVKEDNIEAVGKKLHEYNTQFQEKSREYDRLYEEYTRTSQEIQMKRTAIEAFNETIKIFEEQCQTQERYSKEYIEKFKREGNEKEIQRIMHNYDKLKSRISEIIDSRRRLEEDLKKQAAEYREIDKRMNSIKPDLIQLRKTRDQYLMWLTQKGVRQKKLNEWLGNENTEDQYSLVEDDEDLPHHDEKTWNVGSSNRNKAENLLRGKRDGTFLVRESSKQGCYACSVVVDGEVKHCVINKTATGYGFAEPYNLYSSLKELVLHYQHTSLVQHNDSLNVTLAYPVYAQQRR
Chain of PI3-kinase p110-delta/p85-alpha (O00329 whole entry, the tested form may be a part): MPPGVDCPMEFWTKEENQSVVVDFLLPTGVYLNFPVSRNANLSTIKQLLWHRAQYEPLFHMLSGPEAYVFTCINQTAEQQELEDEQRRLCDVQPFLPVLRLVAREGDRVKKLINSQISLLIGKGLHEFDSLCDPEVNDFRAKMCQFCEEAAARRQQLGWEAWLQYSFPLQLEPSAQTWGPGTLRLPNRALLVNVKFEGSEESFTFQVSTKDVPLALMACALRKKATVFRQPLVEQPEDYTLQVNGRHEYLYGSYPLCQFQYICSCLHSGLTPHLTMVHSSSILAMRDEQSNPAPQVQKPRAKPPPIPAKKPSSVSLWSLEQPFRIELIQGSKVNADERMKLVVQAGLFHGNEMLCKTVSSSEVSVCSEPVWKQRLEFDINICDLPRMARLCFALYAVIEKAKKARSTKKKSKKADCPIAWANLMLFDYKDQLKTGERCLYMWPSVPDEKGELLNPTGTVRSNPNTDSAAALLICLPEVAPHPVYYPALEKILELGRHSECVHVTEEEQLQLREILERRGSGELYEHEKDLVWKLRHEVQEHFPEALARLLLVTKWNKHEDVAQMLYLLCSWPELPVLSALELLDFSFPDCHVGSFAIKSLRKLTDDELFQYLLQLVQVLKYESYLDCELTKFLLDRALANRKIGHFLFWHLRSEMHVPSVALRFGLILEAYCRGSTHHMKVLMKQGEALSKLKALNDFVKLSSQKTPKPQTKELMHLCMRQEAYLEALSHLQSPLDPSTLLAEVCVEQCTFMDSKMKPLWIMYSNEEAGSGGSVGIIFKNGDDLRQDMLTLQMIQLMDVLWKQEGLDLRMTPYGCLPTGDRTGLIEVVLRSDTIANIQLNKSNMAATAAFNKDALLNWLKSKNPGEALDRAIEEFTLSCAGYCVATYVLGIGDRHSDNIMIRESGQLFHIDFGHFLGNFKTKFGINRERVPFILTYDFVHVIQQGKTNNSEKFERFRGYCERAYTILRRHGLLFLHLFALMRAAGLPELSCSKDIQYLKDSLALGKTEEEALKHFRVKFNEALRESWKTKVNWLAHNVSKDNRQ
Chain of PI3-kinase p110-alpha/p85-alpha (Homo sapiens, UniProt P42336) (P27986 whole entry): as the sequence (P27986 whole entry, the tested form may be a part) above
Chain of PI3-kinase p110-alpha/p85-alpha (Homo sapiens, UniProt P42336) (P42336 whole entry): as the sequence (P42336 whole entry, the tested form may be a part, canonical isoform) above
Chain of PI3-kinase p110-alpha/p85-alpha (Homo sapiens, UniProt P42336, H1047R) (P42336 whole entry H1047R, looked up): as the sequence (P42336 whole entry, the tested form may be a part, canonical isoform) above, with H1047R counted along it
Chain of Cytochrome P450 2C19 (P33261 whole entry): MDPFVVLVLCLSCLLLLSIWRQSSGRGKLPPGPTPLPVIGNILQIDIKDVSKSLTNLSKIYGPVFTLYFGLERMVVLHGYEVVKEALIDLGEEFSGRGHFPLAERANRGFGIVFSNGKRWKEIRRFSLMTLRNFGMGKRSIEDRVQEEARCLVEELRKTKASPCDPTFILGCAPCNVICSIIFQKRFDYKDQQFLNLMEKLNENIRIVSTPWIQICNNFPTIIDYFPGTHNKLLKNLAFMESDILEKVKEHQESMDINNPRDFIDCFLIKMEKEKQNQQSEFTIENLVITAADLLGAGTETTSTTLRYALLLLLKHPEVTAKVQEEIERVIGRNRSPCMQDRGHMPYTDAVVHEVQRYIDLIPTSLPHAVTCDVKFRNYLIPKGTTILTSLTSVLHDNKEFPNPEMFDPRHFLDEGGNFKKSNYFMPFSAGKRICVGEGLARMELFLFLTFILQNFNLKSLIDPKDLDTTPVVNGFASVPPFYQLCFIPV
Chain of Phosphatidylinositol 4,5-bisphosphate 3-kinase catalytic subunit gamma isoform (P48736 whole entry, canonical isoform): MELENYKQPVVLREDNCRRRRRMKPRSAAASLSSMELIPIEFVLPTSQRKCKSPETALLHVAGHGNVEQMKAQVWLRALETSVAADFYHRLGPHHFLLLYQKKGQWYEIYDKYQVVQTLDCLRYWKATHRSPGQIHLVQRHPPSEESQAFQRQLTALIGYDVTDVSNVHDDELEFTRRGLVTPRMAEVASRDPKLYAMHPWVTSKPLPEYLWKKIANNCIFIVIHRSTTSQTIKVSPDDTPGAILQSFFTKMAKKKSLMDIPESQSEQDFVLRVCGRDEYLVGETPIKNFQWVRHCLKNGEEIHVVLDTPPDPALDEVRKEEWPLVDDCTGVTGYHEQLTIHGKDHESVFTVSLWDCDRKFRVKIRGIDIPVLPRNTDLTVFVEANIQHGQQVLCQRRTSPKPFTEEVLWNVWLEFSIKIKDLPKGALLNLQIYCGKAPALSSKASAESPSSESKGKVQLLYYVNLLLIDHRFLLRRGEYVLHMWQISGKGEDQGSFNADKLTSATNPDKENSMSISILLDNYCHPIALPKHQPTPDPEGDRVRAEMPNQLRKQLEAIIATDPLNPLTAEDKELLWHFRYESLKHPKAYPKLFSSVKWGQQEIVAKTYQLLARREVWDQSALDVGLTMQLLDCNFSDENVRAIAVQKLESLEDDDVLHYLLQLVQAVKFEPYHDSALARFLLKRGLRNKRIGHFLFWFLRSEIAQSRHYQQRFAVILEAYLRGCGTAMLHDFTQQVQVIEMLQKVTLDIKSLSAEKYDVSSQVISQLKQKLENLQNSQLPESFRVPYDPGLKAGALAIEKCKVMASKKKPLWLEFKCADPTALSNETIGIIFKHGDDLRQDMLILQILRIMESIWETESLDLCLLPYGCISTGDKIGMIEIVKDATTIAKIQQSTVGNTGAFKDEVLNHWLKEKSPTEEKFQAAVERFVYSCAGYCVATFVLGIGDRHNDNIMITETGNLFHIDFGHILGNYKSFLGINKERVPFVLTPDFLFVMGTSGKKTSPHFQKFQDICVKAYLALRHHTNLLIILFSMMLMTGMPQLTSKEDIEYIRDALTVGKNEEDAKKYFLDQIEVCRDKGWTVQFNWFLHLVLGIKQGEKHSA

## COc1ncc2cc1NS(=O)(=O)c1cccc(c1)C(=O)NCc1cncc(c1)-c1cnc3ccc-2cn13
[1]
  Ki: 0.16 nM
[2]
  remaining at 0.25 h, 0.5 µM: 97%
MCF7
  GI50: 7 nM
HCT-116
  GI50: 22.8 nM
[3]
  Ki: 0.06 nM
[4]
  IC50: 3.3 nM
[5]
  clearance: 31.5 mL/min/kg
SK-OV-3
  GI50: 18.9 nM
Homo sapiens [6]
  Selectivity ratio: 6.3
[7]
  EC50: 0.84 nM
Homo sapiens [8]
  Selectivity ratio: 6
[9]
  Ki: 0.98 nM
[10]
  EC50: 0.92 nM
[11]
  remaining at 0.25 h, 0.5 µM: 100%
[12]
  half-life: 313 min
Homo sapiens [13]
  Selectivity ratio: 0.4
[14]
  AUC(0-inf): 2640 ng·h/mL
HT-29
  GI50: 8.2 nM
[15]
  Ki: 0.1 nM
Cytochrome P450 2C19
  IC50: > 30 µM
[16]
  remaining at 0.25 h, 0.5 µM: 100%
[17]
  IC50: 0.8 nM
